SKKanGAS inh: inhibitors of SKKanGAS S. pyogenes growth in kanamycin (SK-promoter or general growth effect) | 300,000 compounds, 1.3% hits | BacTiter-Glo, 6 h | inhibition, % at 7.5 µM | AID 1662;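 active = mean replicate score, as percent of positive control median, at least 50; inconclusive = mean below 50 but one replicate at or above 50; inactive = mean and every replicate below 50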;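 note: strain carries kanamycin resistance gene driven by streptokinase promoter and grows in 40 µg/ml kanamycin; loss of luminescence reflects streptokinase promoter inhibition or plain growth inhibition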
Lmaj promast: reduces viability of Leishmania major promastigotes; resazurin fluorescence viability; inhibition, % at 10 µM; 200,000 compounds, 9% hits; in the data active = inhibition above about 50%;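 note: promastigotes grown with compound for 44 hours at 28 °C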
Beta apoptosis: blocks beta cell apoptosis; INS-1E cytokine-induced death, ATP luminescence, 48 h; percent of positive-control rescue, neutral wells zero; protection from apoptosis, % (test concentration not listed); 300,000 compounds, 0.8% hits; AID 435005;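 active = Every replicate reaches about 75%, or at least half do and their mean reaches it too, limit read from the data; inconclusive = At least half of replicates reach the limit but their mean does not; inactive = Under half of replicates reach the limit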;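 note: higher means more ATP so stronger rescue from cytokine killing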
T cruzi inh: blocks replication of Trypanosoma cruzi; T. cruzi beta-gal in NIH3T3, luminescence, 90 h; inhibition, % (test concentration not listed); AID 1885; 300,000 compounds, 1.4% hits;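 active = mean inhibition across valid replicates above about 55%, limit read from the data; inconclusive = mean below that limit but half or more replicates reach it; inactive = mean below it, under half of replicates reach it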;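 note: signal also drops with host cell toxicity which is not excluded here; higher percent means less beta-gal luminescence so fewer parasites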
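compound dosing = single 50 nL compound addition per well in DMSO | material = NIH/3T3 host cells with β-galactosidase reporter T. cruzi | input = 5,000 host fibroblasts per well | timing = ≥90 h infection period, 3 h prior cell attachment | read-out basis = percent inhibition of parasite-derived β-gal signal | detection = GalScreen β-gal luminescence, detergent lysis, 60 min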
Mdm2 MdmX PPI: inhibitors of human Mdm2/MdmX interaction. O15151+Q00987. SaOS-2 split-luciferase Mdm2/MdmX complementation, luminescence. inhibition, % at 8 µM. 330,000 compounds, 3% hits;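 active = inhibition of at least 50% at 8 µM in the primary screen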
Target sequence (O15151 whole entry, looked up): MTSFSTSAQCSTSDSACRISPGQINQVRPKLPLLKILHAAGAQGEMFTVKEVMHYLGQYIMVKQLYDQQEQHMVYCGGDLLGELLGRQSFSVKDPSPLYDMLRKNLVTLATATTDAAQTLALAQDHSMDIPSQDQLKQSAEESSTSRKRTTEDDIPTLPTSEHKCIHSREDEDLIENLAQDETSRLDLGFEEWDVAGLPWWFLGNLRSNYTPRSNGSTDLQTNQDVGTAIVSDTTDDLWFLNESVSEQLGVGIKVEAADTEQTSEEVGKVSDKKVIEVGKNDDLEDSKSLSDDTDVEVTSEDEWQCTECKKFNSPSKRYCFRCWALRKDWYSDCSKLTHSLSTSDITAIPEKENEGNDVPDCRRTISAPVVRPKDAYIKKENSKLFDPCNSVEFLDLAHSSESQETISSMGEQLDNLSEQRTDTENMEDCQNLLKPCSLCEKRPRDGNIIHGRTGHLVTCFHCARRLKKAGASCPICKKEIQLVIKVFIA
Target sequence (Q00987 whole entry, looked up): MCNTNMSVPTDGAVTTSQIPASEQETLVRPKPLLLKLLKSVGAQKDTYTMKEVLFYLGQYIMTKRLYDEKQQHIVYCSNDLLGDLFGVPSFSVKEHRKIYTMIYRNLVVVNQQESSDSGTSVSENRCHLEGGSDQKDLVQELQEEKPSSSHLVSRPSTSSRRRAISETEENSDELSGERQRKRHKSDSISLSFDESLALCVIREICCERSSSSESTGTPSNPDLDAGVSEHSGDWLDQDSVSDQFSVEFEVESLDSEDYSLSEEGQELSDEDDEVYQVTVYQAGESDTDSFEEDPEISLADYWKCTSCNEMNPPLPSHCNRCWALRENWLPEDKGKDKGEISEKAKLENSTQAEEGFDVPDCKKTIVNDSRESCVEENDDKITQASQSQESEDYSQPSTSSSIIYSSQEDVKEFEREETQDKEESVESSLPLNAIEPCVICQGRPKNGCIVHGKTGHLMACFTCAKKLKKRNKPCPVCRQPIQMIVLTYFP
CSC inhib: cancer stem cell inhibition; inhibition, % at 7.5 µM; 300,000 compounds, 1.1% hits; cancer stem cell-like cells viability, luminescence; AID 2717; in the data active = inhibition above about 75%; inconclusive = no clear call, values can overlap the other calls; tested in HMLE shEcad cells
Large screens that a line does not name were inactive. Only some compounds are listed: those with a hit (about 9.4% of all), similar ones and a draw of the others.

CC(C)(C)OC(=O)NCCCCCNC(=O)c1ncn(Cc2ccccc2)c1C(=O)NCCCCCNC(=O)OC(C)(C)C	none (no result: SKKanGAS inh, Lmaj promast, T cruzi inh)
CN(C)S(=O)(=O)c1ccc(NC(=O)CN2CCC(Cc3ccccc3)CC2)cc1	Lmaj promast 76 (no result: CSC inhib)
Cc1cc(C)c2cc(C#N)c(N3CCCN(S(=O)(=O)c4ccccc4)CC3)nc2c1	none
CC(C)(C)NC(=O)CSc1nc2ccc(NC(=O)CSc3nnc(N)s3)cc2s1	Lmaj promast 71
Cc1cccc(NC(=O)CSCC(=O)N(C)CCOc2ccc(Cl)cc2)c1	none (no result: Lmaj promast, Beta apoptosis)
Cn1c(N)c(S(=O)(=O)c2ccc(Br)cc2)c2nc3ccccc3nc21	Lmaj promast 75.0
C/C(NC1CCCCC1)=C(/C#N)C(=O)NCCN1CCOCC1	Lmaj promast 50
O=C(Nc1ccc(Nc2ccccc2)cc1)c1cccc(F)c1	CSC inhib 75 (no result: Lmaj promast)
COC(=O)c1sc(SC)c(-c2ccon2)c1C	none (no result: Lmaj promast)
Cn1nc(C(=O)Nc2nc(-c3ccccn3)cs2)c2ccccc2c1=O	none (no result: SKKanGAS inh, Lmaj promast, Beta apoptosis, T cruzi inh, CSC inhib)
CSCCC(NC(=O)c1ccccc1)C(=O)NCCCn1nc(C)cc1C (stereo unspecified)	none (no result: SKKanGAS inh, Lmaj promast, T cruzi inh, CSC inhib)
O=C(O)c1ccccc1C(=O)N1CC=C(c2ccccc2)CC1	Lmaj promast 90
Clc1ccc(-c2c[n+](Cc3cccc(Cl)c3)c3n2CCC3)cc1	Lmaj promast 100, T cruzi inh 60
OC1(c2cccc(C(F)(F)F)c2)CCN(c2ncnc3c2[nH]c2ccc(F)cc23)CC1	Lmaj promast 88 (no result: SKKanGAS inh, Beta apoptosis, T cruzi inh, Mdm2 MdmX PPI, CSC inhib)
CCn1c(SCC(=O)N2CCN(c3ccccc3)CC2)nnc1-c1c[nH]c2ccccc12	Lmaj promast 58
Oc1ccc(/C=N/n2cnn(Cc3ccccc3Cl)c2=S)c(O)c1	CSC inhib 77.7
COc1ccccc1OCc1nn[nH]n1	none (no result: Lmaj promast)
CC(=O)c1sc2c(c1N)c(=O)[nH]c(=O)n2-c1ccccc1	none (no result: Lmaj promast)
CCCCCCCN1N=C(C)C(C(=O)c2ccccc2)C1=O (stereo unspecified)	SKKanGAS inh inconclusive
Fc1ccc(NC(=S)NC2CC3CCCC(C2)N3Cc2cccs2)cc1 (stereo unspecified)	Lmaj promast 94
O=C(NCc1n[nH]c(=S)n1-c1cccc(C(F)(F)F)c1)c1ccc(S(=O)(=O)N2CCCCC2)cc1	none (no result: Lmaj promast)
CC(C)(C)NC(=O)CSc1nc2ccc(NC(=O)CSc3nnnn3Cc3ccccc3)cc2s1	none
Cn1cccc1/C=C1\SC(=S)N(Nc2ccccc2)C1=O	T cruzi inh 64, CSC inhib 92 (no result: Lmaj promast)
CCC(Sc1nc(C)cc(C)n1)C(=O)Nc1cc(C)on1 (stereo unspecified)	none
CCc1nc2nc(C)c(NS(=O)(=O)c3ccc(Cl)cc3)c(=O)n2[nH]1	none (no result: Lmaj promast, CSC inhib)
O=C1Nc2ccc(Br)cc2/C1=C/C1CC=CCC1 (stereo unspecified)	Lmaj promast 99
CCCCCc1ccc(OCCOCCn2c[n+](C)c3ccccc32)c(CCCCC)c1	SKKanGAS inh 84, Lmaj promast 101 (no result: Beta apoptosis, Mdm2 MdmX PPI, CSC inhib)
C=CCNC(=O)c1ccc(C2SCC(=O)N2Cc2ccccc2)cc1 (stereo unspecified)	none
CCc1ccc(NC2=NCC(c3ccccc3)S2)cc1 (stereo unspecified)	SKKanGAS inh 94
C=C1CCC[C@]2(C)C[C@H]3OC(=O)C(CNCC(OC)OC)[C@H]3CC12 (stereo partly specified)	none (no result: Lmaj promast)
Cc1ccc(-n2c(SCCN)nnc2-c2cccc(C)c2)cc1	none (no result: Lmaj promast)
COc1ccc(CN2CCN(Cc3cccc(OC)c3)C(CCO)C2)cc1 (stereo unspecified)	Lmaj promast 71.4
CCOc1cc(/C=N/n2cnnc2)ccc1OS(=O)(=O)c1ccccc1	Lmaj promast 69
CCOc1ccc2nc(Cl)c(C3CC(c4ccco4)=NN3S(=O)(=O)c3ccccc3)cc2c1 (stereo unspecified)	Lmaj promast 100
COCCn1cc(C(=S)N2CCCCC2)c2ccccc21	none
O=C(Nc1cccc(NC(=O)c2ccco2)n1)c1ccco1	none (no result: Lmaj promast)
COc1cc(C2/C(=C(\O)c3ccc4c(c3)CC(C)O4)C(=O)C(=O)N2CCCn2ccnc2)cc(OC)c1OC (stereo unspecified)	none (no result: Lmaj promast)
CCOc1ccc(C(=O)NC(=S)NC2CCCC2)cc1[N+](=O)[O-]	Lmaj promast 58
CC(Nc1n[nH]c(=O)[nH]c1=O)C(=O)N/N=C/c1cccs1 (stereo unspecified)	none (no result: Beta apoptosis)
COc1cc(OC)c(OC)cc1/C=N/NC(=O)c1ccc(=O)n(C)c1	none (no result: Beta apoptosis)
COc1ccc(N(CC(=O)NCc2ccc(Cl)cc2)S(=O)(=O)c2ccccc2[N+](=O)[O-])c(OC)c1	none
O=C(NCCC1=CCCCC1)Nc1ccc2nsnc2c1	none
O=C(/C(=C/O)N=Nc1ccccc1)c1ccncc1	none
COc1cc(/C=N/NC(=O)c2ccc(O)cc2)ccc1Oc1ccc([N+](=O)[O-])cn1	none
C=C(C)[C@@H]1CC=C(CN2CCC(N3CCC(C(=O)N4CCCC4)CC3)CC2)CC1	Lmaj promast 79
COc1ccc(N(CC(=O)Nc2ccccc2C(N)=O)S(=O)(=O)c2ccc(C)c([N+](=O)[O-])c2)cc1	none
O=C1C=C(c2ccc(F)cc2OCc2ccccc2)C[C@@H](c2ccc(Cl)cc2)C1	Beta apoptosis 111 (no result: SKKanGAS inh, Lmaj promast, T cruzi inh)
CC(=O)C(Cc1cccc(F)c1)(Cc1cccc(F)c1)C(C)=O	none
Cc1cccc(Nc2nc(-c3ccc(O)cc3O)cs2)n1	CSC inhib 97 (no result: Lmaj promast)
COc1ccc(C(=O)N(C)c2ccccc2C(=O)NCCc2ccccc2)cc1	Beta apoptosis 89.5 (no result: Lmaj promast)
O=C(NC(=S)NNC(=O)c1cccs1)c1ccco1	SKKanGAS inh 61
COc1ccc(C(=O)COC(=O)C2CCCN2C(=O)C23CC4CC(CC(C4)C2)C3)cc1 (stereo unspecified)	Lmaj promast 55.2 (no result: SKKanGAS inh)
CCOc1cc(CNC(CC)CO)ccc1OCC(=O)Nc1cccc(C(F)(F)F)c1 (stereo unspecified)	Lmaj promast 82
O=c1cc(-c2ccc([N+](=O)[O-])cc2)nc2cc(-c3ccc(F)cc3)[nH]n12	SKKanGAS inh 68
Cn1c(=O)oc2cc(S(=O)(=O)Nc3ccc4c(c3)OCCO4)ccc21	Lmaj promast 63
COCCCNCCOc1cc(C(C)C)ccc1C	Lmaj promast 90.9
N#Cc1nc(COc2ccc(Br)cc2)oc1N1CCN(Cc2ccccc2)CC1	none (no result: SKKanGAS inh, Beta apoptosis, T cruzi inh, Mdm2 MdmX PPI, CSC inhib)
COc1cn(-c2ccccc2)nc1C(=O)NCc1ccc(C)cc1	none (no result: Lmaj promast)
CC1(C)NC(=O)N(CC(=O)OCC(=O)c2ccc(Cl)s2)C1=O	none (no result: SKKanGAS inh, Lmaj promast, T cruzi inh)
CCOC(=O)c1ccccc1NC(=O)COC(=O)C1CC(=O)N(CCc2ccccc2)C1 (stereo unspecified)	none (no result: Lmaj promast)
O=C(COc1nc2ccccc2nc1N1CCOCC1)Nc1ccc(S(=O)(=O)N2CCCC2)cc1	Lmaj promast 67
Cc1ccc(NC(=O)COc2ccc(/C=N/NC(=O)CSCc3ccccc3)cc2)cc1	none
O=C(CC(C(=O)O)c1ccc(Cl)cc1)c1ccc(Br)cc1 (stereo unspecified)	none (no result: Lmaj promast)
